Data as given in ChEMBL document CHEMBL5579791, “Azetidine ring, salicylic acid, and salicylic acid bioisosteres as determinants of the binding characteristics of novel potent compounds to Stat3” (Bioorg Med Chem Lett, 2024).
The source made the active and inactive calls. The calls are words filed in the database; no cut-off is given here. Where a SMILES comes first, the peptide text is derived from it. [ ]: non-standard residue; d: D form. pY = N[C@@H](Cc1ccc(OP(=O)(O)O)cc1)C(=O)O

What was measured:
[1] = biological target: T1, Signal transducer and activator of transcription 3 (Homo sapiens, UniProt P40763); assay: (§1) Displacement of 5-carboxyfluorescein GpYLPQTV-NH2 probe from C-terminal 6His-tagged recombinant human STAT3 (127 to 711 residues) SH2 domain extracted from Escherichia coli BL21 (DE3) assessed as inhibition of dimerization preincubated for 60 mins followed by probe addition and measured after 30 mins by fluorescence polarization assay
T1 sequence (P40763 whole entry, the tested form may be a part): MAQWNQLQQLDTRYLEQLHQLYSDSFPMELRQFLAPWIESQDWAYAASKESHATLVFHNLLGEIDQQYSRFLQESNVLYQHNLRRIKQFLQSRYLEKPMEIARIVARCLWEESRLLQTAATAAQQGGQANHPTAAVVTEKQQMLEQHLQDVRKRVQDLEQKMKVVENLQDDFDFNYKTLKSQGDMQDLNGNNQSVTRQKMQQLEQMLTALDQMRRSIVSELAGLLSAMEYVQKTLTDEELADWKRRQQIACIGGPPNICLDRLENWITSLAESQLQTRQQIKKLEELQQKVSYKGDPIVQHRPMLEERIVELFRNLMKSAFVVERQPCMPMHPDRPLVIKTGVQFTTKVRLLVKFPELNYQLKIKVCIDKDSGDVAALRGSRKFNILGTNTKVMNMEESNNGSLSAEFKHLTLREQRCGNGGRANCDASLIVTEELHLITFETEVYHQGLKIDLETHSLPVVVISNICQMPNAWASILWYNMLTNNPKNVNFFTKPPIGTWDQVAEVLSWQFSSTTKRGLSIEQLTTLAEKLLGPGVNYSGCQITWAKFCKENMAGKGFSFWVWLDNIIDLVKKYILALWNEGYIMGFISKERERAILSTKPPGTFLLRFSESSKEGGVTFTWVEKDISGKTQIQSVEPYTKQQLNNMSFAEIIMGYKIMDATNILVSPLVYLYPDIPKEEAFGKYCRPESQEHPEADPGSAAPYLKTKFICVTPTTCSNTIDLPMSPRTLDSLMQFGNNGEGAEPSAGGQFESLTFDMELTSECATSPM

[2] = biological target: T1, Signal transducer and activator of transcription 3; assay: as §1, with “10” for “60”
[3] = biological target: T1, Signal transducer and activator of transcription 3; assay: as §1, with “30” for “60”
[4] = biological target: T1, Signal transducer and activator of transcription 3; assay: (§2) Inhibition of recombinant wild type tyrosine phosphorylated C-terminal 6His tagged human STAT3 (127 to 711 residues) DNA-binding activity transfected in v-Src transformed mouse NIH3T3 cell nuclear extract preincubated for 30 mins followed by addition of radiolabeled hSIE and measured after 30 mins by EMSA analysis; type: subcellular, Nucleus
[5] = biological target: Signal transducer and activator of transcription 3 (Homo sapiens, UniProt P40763, C542S); assay: as §2, with “STAT3 C542S mutant” for “STAT3”; type: subcellular, Nucleus
Signal transducer and activator of transcription 3 (Homo sapiens, UniProt P40763, C542S), sequence (P40763 2-770 C542S limits assumed): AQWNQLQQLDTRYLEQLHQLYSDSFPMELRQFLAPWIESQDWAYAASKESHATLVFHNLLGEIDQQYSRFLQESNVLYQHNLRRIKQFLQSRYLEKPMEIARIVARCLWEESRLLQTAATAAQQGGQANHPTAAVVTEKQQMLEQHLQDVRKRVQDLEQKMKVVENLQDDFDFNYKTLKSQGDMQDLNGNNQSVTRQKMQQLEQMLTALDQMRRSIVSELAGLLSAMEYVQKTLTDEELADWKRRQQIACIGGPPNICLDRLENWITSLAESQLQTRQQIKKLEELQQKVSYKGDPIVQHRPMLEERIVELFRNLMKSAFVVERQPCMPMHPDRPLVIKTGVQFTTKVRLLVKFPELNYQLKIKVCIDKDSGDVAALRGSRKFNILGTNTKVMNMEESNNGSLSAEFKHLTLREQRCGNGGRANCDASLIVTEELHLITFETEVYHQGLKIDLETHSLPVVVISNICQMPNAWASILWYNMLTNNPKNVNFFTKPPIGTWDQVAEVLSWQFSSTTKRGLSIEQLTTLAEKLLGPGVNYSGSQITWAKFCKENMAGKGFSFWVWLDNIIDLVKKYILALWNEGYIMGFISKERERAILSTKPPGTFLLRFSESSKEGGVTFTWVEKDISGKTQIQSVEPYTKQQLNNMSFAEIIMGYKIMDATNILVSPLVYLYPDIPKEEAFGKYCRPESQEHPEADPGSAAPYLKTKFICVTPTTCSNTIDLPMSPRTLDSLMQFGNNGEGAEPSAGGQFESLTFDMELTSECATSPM

PANC-1 [6] = assay: Inhibition of STAT3/gp130 protein-protein interaction in human PANC-1 cells at 3 uM incubated for 8 hrs by immunoblotting analysis; type: cell-based
How it was run: (§3)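 Panc-1 pancreatic cancer cells treated 8 h; whole-cell lysates prepared, EGFR, gp130, Src or JAK2 immunoprecipitated and immunoblotted for Stat3; control cells given 0.1% DMSO; 2 independent determinations.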

[7] = biological target: T1, Signal transducer and activator of transcription 3; assay: Inhibition of C-terminal 6His-tagged recombinant human STAT3 (127 to 711 residues) DNA-binding activity transfected in v-Src transformed mouse NIH3T3 cell nuclear extract preincubated for 10 mins followed by addition of radiolabeled hSIE and measured after 30 mins by EMSA analysis; type: subcellular, Nucleus
PANC-1 [8] = assay: Inhibition of STAT3/Src protein-protein interaction in human PANC-1 cells at 3 uM incubated for 8 hrs by immunoblotting analysis; type: cell-based; how it was run: as §3
PANC-1 [9] = assay: Inhibition of STAT3/EGFR protein-protein interaction in human PANC-1 cells at 3 uM incubated for 8 hrs by immunoblotting analysis; type: cell-based; how it was run: as §3
[10] = biological target: T1, Signal transducer and activator of transcription 3; assay: Inhibition of C-terminal 6His-tagged recombinant human STAT3 (127 to 711 residues) DNA-binding activity transfected in v-Src transformed mouse NIH3T3 cell nuclear extract preincubated for 60 mins followed by addition of radiolabeled hSIE and measured after 30 mins by EMSA analysis; type: subcellular, Nucleus
[11] = biological target: JAK2-STAT3 (Homo sapiens) (UniProt O60674+P40763); assay: Inhibition of STAT3/JAK2 protein-protein interaction in human PANC-1 cells at 3 uM incubated for 8 hrs by immunoblotting analysis; type: cell-based
[12] = biological target: Signal transducer and activator of transcription 3 (Homo sapiens, UniProt P40763, C328A); assay: as §2, with “STAT3 C328A mutant” for “STAT3”; type: subcellular, Nucleus
Signal transducer and activator of transcription 3 (Homo sapiens, UniProt P40763, C328A), sequence (P40763 2-770 C328A limits assumed): as the sequence (P40763 2-770 C542S limits assumed) above, with C327A, S541C counted along it

SMILES | IC50 [1] [µM] | IC50 [2] [µM] | IC50 [3] [µM] | IC50 [4] [µM] | IC50 [5] [µM] | inhibition (PANC-1 [6]) | IC50 [7] [µM] | inhibition (PANC-1 [8]) | inhibition (PANC-1 [9]) | IC50 [10] [µM] | inhibition [11] | IC50 [12] [µM]
CN(CC(=O)N(Cc1ccc(C2CCCCC2)cc1)c1ccc(C(=O)O)c(O)c1)S(=O)(=O)c1c(F)c(F)c(Cl)c(F)c1F | 35.5 | 48.4 | 41.4 |  |  |  |  |  |  |  |  | 
Cc1ccc(S(=O)(=O)N2CC[C@@H]2C(=O)N(Cc2ccc(C3CCCCC3)cn2)c2ccc(C(=O)O)c(O)c2)cc1 | 82.5 | 86.4 | 83.6 |  |  |  |  |  |  |  |  | 
O=C([C@H]1CCN1S(=O)(=O)c1c(F)c(F)c(F)c(F)c1F)N(Cc1ccc(C2CCCCC2)cn1)c1ccc2c(=O)[nH]ncc2c1 | > 600 | > 600 | > 600 | 4.8 | 5.5 | Active | 1.5 | inactive | Active | 0.38 | Active | 8.8
CC(C)C[C@H](NC(=O)[C@H](Cc1ccc(OP(=O)(O)O)cc1)NC(=O)CN)C(=O)N1CCC[C@H]1C(=O)N[C@@H](CCC(N)=O)C(=O)N[C@H](C(=O)N[C@H](C(=O)O)C(C)C)[C@@H](C)O (H-G[pY]LPQTV-OH) | 0.19 | 0.29 | 0.22 |  |  |  |  |  |  |  |  | 
O=C(O)c1ccc(N(Cc2cnc(C3CCCCC3)cn2)C(=O)[C@H]2CCN2S(=O)(=O)c2c(F)c(F)c(Cl)c(F)c2F)cc1O | 181 | 190 | 186 |  |  |  |  |  |  |  |  | 
